Test results taken from publication PMC4102658 (Circulation. Cardiovascular imaging, 2014).

Molecular target: T1, fibrin (Rattus norvegicus, UniProt P02680+P06399+P14480)
T1 sequence (P06399 20-550 isoform P06399-2 limits assumed): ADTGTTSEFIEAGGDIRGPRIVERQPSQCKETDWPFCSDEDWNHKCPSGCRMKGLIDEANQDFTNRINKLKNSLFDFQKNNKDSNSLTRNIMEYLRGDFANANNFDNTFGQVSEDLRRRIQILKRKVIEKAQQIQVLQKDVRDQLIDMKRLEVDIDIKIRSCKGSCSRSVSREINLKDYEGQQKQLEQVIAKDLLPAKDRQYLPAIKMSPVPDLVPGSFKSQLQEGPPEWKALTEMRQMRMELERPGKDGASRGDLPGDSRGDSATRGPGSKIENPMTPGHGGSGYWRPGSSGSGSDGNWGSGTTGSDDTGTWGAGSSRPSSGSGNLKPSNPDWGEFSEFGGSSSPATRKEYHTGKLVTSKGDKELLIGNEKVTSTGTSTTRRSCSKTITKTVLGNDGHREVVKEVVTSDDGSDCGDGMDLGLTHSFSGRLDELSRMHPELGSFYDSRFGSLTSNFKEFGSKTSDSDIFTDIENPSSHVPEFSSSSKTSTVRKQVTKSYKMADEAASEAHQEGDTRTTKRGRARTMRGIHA
T1 sequence (P14480 33-479 limits assumed): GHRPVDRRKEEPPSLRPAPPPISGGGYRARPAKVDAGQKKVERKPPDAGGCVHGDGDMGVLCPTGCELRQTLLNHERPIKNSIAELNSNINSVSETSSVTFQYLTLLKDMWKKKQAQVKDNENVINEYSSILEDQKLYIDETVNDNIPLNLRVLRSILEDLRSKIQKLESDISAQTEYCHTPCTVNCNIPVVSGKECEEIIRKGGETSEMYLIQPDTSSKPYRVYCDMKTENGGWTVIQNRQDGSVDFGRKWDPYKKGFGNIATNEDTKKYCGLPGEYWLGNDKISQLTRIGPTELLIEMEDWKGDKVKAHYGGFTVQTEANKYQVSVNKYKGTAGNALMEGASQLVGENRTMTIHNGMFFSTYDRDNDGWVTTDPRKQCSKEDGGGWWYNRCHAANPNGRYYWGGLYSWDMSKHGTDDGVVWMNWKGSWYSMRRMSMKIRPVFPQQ
T1 sequence (P02680 26-437 isoform P02680-2 limits assumed): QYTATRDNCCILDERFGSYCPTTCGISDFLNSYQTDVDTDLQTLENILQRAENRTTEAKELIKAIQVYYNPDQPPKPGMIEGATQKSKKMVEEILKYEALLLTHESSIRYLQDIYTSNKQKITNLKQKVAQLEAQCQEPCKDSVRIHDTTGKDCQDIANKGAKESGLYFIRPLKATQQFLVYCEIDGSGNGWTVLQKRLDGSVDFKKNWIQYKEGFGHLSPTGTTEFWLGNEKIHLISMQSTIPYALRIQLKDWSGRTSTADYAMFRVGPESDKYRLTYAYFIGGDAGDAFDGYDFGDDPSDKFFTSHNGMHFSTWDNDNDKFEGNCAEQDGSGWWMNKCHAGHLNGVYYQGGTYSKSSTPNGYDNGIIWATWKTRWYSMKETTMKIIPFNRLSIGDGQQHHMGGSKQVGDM
Experiment: brain autoradiography, embolic stroke with rtPA or vehicle
Format: in vivo
Details: rtPA-treated animals
In short: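 Rats with embolic clot in ICA/MCA got ~300 μCi probe (0.3–0.4 mL, saline flush) 15–30 min after surgery. About 1 h after clot injection they received rtPA (10 mg/kg i.v., 10% bolus, 90% infused over 30 min) or 1 mL saline. Euthanised after 45 min baseline plus 90 min PET. 2 mm brain sections autoradiographed; ipsilateral/contralateral ICA-MCA ROI activity ratio; mean ± S.E.M.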

Substance: rtPA: recombinant tissue plasminogen activator (alteplase), thrombolytic treatment
- ipsilateral to contralateral ICA-MCA ratio by autoradiography with FBP7: ~1
